Source: ChEMBL document CHEMBL1141192 (J Med Chem, 2005)
Values after ≈ are worked out from the molar mass of the structure shown.

How the values were obtained:
[1] = Time taken to achieve maximum concentration in dog at 3 mg/kg, po; assay type: ADME, organism-based, Canis lupus familiaris; parameters: dose 3 mg/kg, route oral; conditions: in vivo
Summary of the method: (§1)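 Compound at 3 mg/kg in 0.1% MC given po or iv to rats or dogs; plasma sampled at 0.25, 0.5, 1, 2, 4, 8 and 24 h; drug levels measured by HPLC.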

Rattus norvegicus [2] = organism: Rattus norvegicus; experiment: Rotarod test in rat at 2 hrs; assay type: functional; conditions: Sprague-Dawley
Summary of the method: (§2)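 Fasted male SD rats (94–104 g), n = 6 per dose group, given 10–300 mg/kg po in 0.1% MC after training on a 5 rpm rotorod; walking time recorded at 0, 0.5, 1, 2 and 5 h post-dose, 150 s cutoff.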

[3] = Time taken to achieve maximum concentration in rat at 3 mg/kg, po; assay type: ADME, organism-based; parameters: dose 3 mg/kg, route oral; conditions: in vivo; summary of the method: as §1
[4] = Half life at early phase in rat at 3 mg/kg, po; assay type: ADME, organism-based; parameters: dose 3 mg/kg, route oral; conditions: in vivo; summary of the method: as §1
[5] = Clearance in dog at 3 mg/kg, po; assay type: ADME, organism-based, Canis lupus familiaris; parameters: dose 3 mg/kg, route oral; conditions: in vivo; summary of the method: as §1
[6] = Half life in dog at 3 mg/kg, po; assay type: ADME, organism-based, Canis lupus familiaris; parameters: dose 3 mg/kg, route oral; conditions: in vivo; summary of the method: as §1
[7] = Half life at late phase in rat at 3 mg/kg, po; assay type: ADME, organism-based; parameters: dose 3 mg/kg, route oral; conditions: in vivo; summary of the method: as §1
Rattus norvegicus [8] = organism: Rattus norvegicus; experiment: Rotarod test in rat at 1 hr; assay type: functional; conditions: Sprague-Dawley; summary of the method: as §2
Rattus norvegicus [9] = experiment: Hyperalgesia in male SD rat administered 2 hrs after carrageenan injection, analgesia tested at 6 hrs; assay type: functional, Sprague-Dawley
Summary of the method: (§3)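 Fasted male SD rats (94–118 g); compound suspended in 0.1% MC, given orally at 1, 3 and 10 mg/kg either 1 h before (prophylactic) or 2 h after (therapeutic) intraplantar carrageenan (1%, 100 μL/paw). Mechanical threshold read by Randall-Selitto analgesimeter at 3, 4, 5 and 6 h post-carrageenan.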

[10] = Maximum concentration in rat at 3 mg/kg, po; assay type: ADME, organism-based; parameters: dose 3 mg/kg, route oral; conditions: in vivo; summary of the method: as §1
Rattus norvegicus [11] = experiment: Hyperalgesia in male SD rat administered 1 hr before carrageenan injection, analgesia tested at 5 hrs; assay type: functional, Sprague-Dawley; summary of the method: as §3
Rattus norvegicus [12] = organism: Rattus norvegicus; experiment: Inhibition of formalin induced paw pain in male SD rat; assay type: functional; conditions: Sprague-Dawley
Summary of the method: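 Fasted male SD rats (4 weeks, 105–115 g), six per dose group; compound in 0.1% MC po at 0.3, 1, 3 and 10 mg/kg, 15 min before 50 μL of 2% formalin s.c. into right hindpaw plantar surface.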

Canis familiaris = experiment: Volume of distribution in dog at 3 mg/kg, po; assay type: ADME, organism-based, Canis lupus familiaris; parameters: dose 3 mg/kg, route oral; conditions: in vivo; summary of the method: as §1
[13] = Oral bioavailability in rat at 3 mg/kg, po; assay type: ADME, organism-based; conditions: in vivo; summary of the method: as §1
Rattus norvegicus [14] = experiment: Hyperalgesia in male SD rat administered 2 hrs after carrageenan injection, analgesia tested at 3 hrs; assay type: functional; conditions: Sprague-Dawley; summary of the method: as §3
Adenosine kinase = Adenosine kinase (Homo sapiens, UniProt P55263); experiment: Inhibitory activity against recombinant human adenosine kinase
Sequence of Adenosine kinase (P55263 whole entry): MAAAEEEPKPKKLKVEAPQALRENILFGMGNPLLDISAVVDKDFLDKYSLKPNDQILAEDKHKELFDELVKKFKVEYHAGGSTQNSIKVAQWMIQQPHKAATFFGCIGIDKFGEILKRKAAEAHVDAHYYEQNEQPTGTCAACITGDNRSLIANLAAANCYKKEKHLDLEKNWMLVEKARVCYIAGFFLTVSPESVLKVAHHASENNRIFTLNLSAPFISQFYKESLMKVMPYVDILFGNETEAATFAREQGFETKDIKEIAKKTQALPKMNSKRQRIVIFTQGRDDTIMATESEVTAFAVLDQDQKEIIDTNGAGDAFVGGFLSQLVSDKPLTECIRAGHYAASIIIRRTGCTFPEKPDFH

[15] = Metabolic stability by incubation with human liver microsomes; assay type: ADME, Microsome
Rattus norvegicus [16] = organism: Rattus norvegicus; experiment: Rotarod test in rat at 5 hrs; assay type: functional; conditions: Sprague-Dawley; summary of the method: as §2
[17] = AUC (0-24) in dog at 3 mg/kg, po; assay type: ADME, organism-based, Canis lupus familiaris; parameters: time < 24 hr, dose 3 mg/kg, route oral; conditions: plasma
Rattus norvegicus [18] = experiment: Hyperalgesia in male SD rat administered 2 hrs after carrageenan injection, analgesia tested at 5 hrs; assay type: functional; conditions: Sprague-Dawley; summary of the method: as §3
[19] = Maximum concentration in dog at 3 mg/kg, po; assay type: ADME, organism-based, Canis lupus familiaris; parameters: dose 3 mg/kg, route oral; conditions: in vivo; summary of the method: as §1
Callitrichinae = experiment: Bradykinin-induced licking in male marmoset monkey; assay type: functional, Callithrix jacchus
Summary of the method: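 Male marmosets (293–359 g), 4–6 per group, individually housed; dosed po at 0.1, 1.0 and 10 mg/kg in 0.1% MC (vehicle control). 60 min post-dose, 100 μL of 1 mM bradykinin in saline injected i.pl. into foot pad. Response scored 0–3 every 15 s for 15 min from video; ataxia, sedation, emesis monitored. Alternate foot pads, 2-week intervals.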

Rattus norvegicus [20] = experiment: Toxicity in rat liver administered at 75 umol/kg, iv; assay type: organism-based; conditions: in vivo
Summary of the method: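 Three male rats given 75 μmol/kg total iv in 75:25 PEG-400/saline as two 40-min infusions 12 h apart; serum taken 24 h after first infusion for bilirubin, SGOT, SGPT, creatine, GGT, albumin, glucose, BUN and ALP.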

[21] = Solubility in water at pH 7.4
Rattus norvegicus [22] = experiment: Volume of distribution in rat at 3 mg/kg, po; assay type: ADME, organism-based; parameters: dose 3 mg/kg, route oral; conditions: in vivo; summary of the method: as §1
[23] = AUC (0-24) in rat at 3 mg/kg, po; assay type: ADME, organism-based; parameters: time < 24 hr, dose 3 mg/kg, route oral; conditions: plasma
[24] = Clearance in rat at 3 mg/kg, po; assay type: ADME, organism-based; parameters: dose 3 mg/kg, route oral; conditions: in vivo; summary of the method: as §1
Rattus norvegicus [25] = experiment: Hyperalgesia in male SD rat administered 1 hr before carrageenan injection, analgesia tested at 3 hrs; assay type: functional; conditions: Sprague-Dawley; summary of the method: as §3
Rattus norvegicus [26] = experiment: Hyperalgesia in male SD rat administered 2 hrs after carrageenan injection, analgesia tested at 4 hrs; assay type: functional; conditions: Sprague-Dawley; summary of the method: as §3
Rattus norvegicus [27] = organism: Rattus norvegicus; experiment: Rotarod test in rat at 0.5 hrs; assay type: functional; conditions: Sprague-Dawley; summary of the method: as §2
Rattus norvegicus [28] = experiment: Hyperalgesia in male SD rat administered 1 hr before carrageenan injection, analgesia tested at 4 hrs; assay type: functional; conditions: Sprague-Dawley; summary of the method: as §3
Rattus norvegicus [29] = experiment: Inhibition of the licking and biting response at 20 mg/kg, po in rat by formalin paw antinociceptive assay; assay type: functional; conditions: Sprague-Dawley
Summary of the method: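 Screening: fasted male SD rats (105–115 g), three per compound, 20 mg/kg po in 0.1% MC 15 min before 2% formalin (50 μL s.c., right hindpaw). Licking/biting scored 5 s per 30 s; percent inhibition reported for 2nd phase (15–30 min); positive control 5 mg/kg po each run.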

Q: Which Tmax [1] does the source give for C[C@H]1O[C@@H](n2cc(-c3ccccc3)c3c(NCC(=O)NC4CC4)ncnc32)[C@H](O)[C@@H]1O here?
A: Its Tmax is 0.3 h.

Q: What about the ED50 (Rattus norvegicus [2]) of the same molecule?
A: Its ED50 is 102 mg/kg.

Q: What about the Tmax [3] of the same molecule?
A: The Tmax was 0.3 h.

Q: What about the half-life [4] of the same molecule?
A: The half-life was 0.3 h.

Q: What about the CL/F [5] of the same molecule?
A: Its CL/F is 35 mL/min/kg.

Q: And the half-life [6]?
A: The half-life was 2 h.

Q: And the half-life [7]?
A: Its half-life is 5.2 h.

Q: And the ED50 (Rattus norvegicus [8])?
A: Its ED50 is > 300 mg/kg.

Q: What about the Inhibition (Rattus norvegicus [9]) of the same molecule?
A: Its Inhibition is <50%.

Q: And the Cmax [10]?
A: Its Cmax is 660 ng/mL.

Q: What about the Inhibition (Rattus norvegicus [11]) of the same molecule?
A: Its Inhibition is <50%.

Q: And the ED50 (Rattus norvegicus [12])?
A: The ED50 was 2.5 mg/kg.

Q: And the Vdss (Canis familiaris)?
A: Its Vdss is 6.3 L/kg.

Q: What about the bioavailability [13] of the same molecule?
A: The bioavailability was 128%.

Q: What about the ED50 (Rattus norvegicus [14]) of the same molecule?
A: Its ED50 is 1.6 mg/kg.

Q: What about the IC50 (Adenosine kinase) of the same molecule?
A: Its IC50 is 3 nM.

Q: And the half-life [15]?
A: Its half-life is 3.3 h.

Q: What about the ED50 (Rattus norvegicus [16]) of the same molecule?
A: Its ED50 is 62 mg/kg.

Q: And the AUC at 24 h [17]?
A: The AUC at 24 h was 1490 ng·h/mL.

Q: And the ED50 (Rattus norvegicus [18])?
A: Its ED50 is 6.5 mg/kg.

Q: And the Cmax [19]?
A: The Cmax was 518 ng/mL.

Q: What about the ED50 (Callitrichinae) of the same molecule?
A: The ED50 was 0.9 mg/kg.

Q: And the Activity (Rattus norvegicus [20])?
A: Its Activity is “Non-toxic”.

Q: What about the solubility [21] of the same molecule?
A: Its solubility is 32 µg/mL (≈ 75.6 µM).

Q: What about the Vdss (Rattus norvegicus [22]) of the same molecule?
A: The Vdss was 3.3 L/kg.

Q: And the AUC at 24 h [23]?
A: The AUC at 24 h was 981 ng·h/mL.

Q: What about the CL/F [24] of the same molecule?
A: Its CL/F is 56.7 mL/min/kg.

Q: And the ED50 (Rattus norvegicus [25])?
A: Its ED50 is 2.6 mg/kg.

Q: What about the ED50 (Rattus norvegicus [26]) of the same molecule?
A: The ED50 was 4.1 mg/kg.

Q: What about the ED50 (Rattus norvegicus [27]) of the same molecule?
A: Its ED50 is > 300 mg/kg.

Q: What about the ED50 (Rattus norvegicus [28]) of the same molecule?
A: The ED50 was 3.8 mg/kg.

Q: What about the inhibition in vivo at 20 mg/kg (Rattus norvegicus [29]) of the same molecule?
A: Its inhibition in vivo at 20 mg/kg is 66%.
